# Reference: ChEMBL document CHEMBL5303300, “EUbOPEN Chemogenomics Library - Multiplex” (2023)
# Several values for one entry are separate records, joined by “and”; a condition that tells them apart may be missing. Equal entries are not always repeated.
# Legend:
# U2OS = test: Multiplex assay against U2OS; format: toxicity, cell-based; details: human, number of replicates 2
# Outline: (§1)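 Imaging took place on a CQ1 microscope at 37°C and 5% CO2 once compound had been added to live cells stained at seeding with Hoechst33342, BioTracker Green Microtubule Cytoskeleton Dye, MitoTracker Red and Annexin V Alexa Fluor 680. CellPathfinder machine-learning gating classed cells as Hoechst high-intensity objects or normal cells, classed normal cells as having healthy, pyknosed or fragmented nuclei, and classed pyknosed cells as mitotic or apoptotic. Tubulin, mitochondrial-mass and membrane-permeability phenotypes are per cents of the healthy-nucleus cells.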
# Fibroblast = test: Multiplex assay against human fibroblast; format: toxicity, cell-based; details: number of replicates 2; outline: as §1
# [1] = 12 h, 1 µM, compound concentration 1 uM
# [2] = 12 h, 10 µM, compound concentration 10 uM
# [3] = 24 h, 1 µM, compound concentration 1 uM
# [4] = 24 h, 10 µM, compound concentration 10 uM
# [5] = 48 h, 1 µM, compound concentration 1 uM
# [6] = 48 h, 10 µM, compound concentration 10 uM
structure (smiles),measurement,setting,value
OC(c1ccc(-c2ccc(CN3CCN(Cc4ccncc4)CC3)cc2)c(F)c1)(C(F)(F)F)C(F)(F)F,Population Hoechst High Intensity Objects (%),U2OS; [1],0%
same,Population Mitochondria Different-Phenotype (%),U2OS; [1],0% and 1%
same,Population Normal (%),U2OS; [1],100%
same,Population Pyknosed Nuclei (%),U2OS; [1],14% and 9%
same,Population Tubulin-Different-Phenotype (%),U2OS; [1],100% and 87%
same,Population Apoptotic (%),U2OS; [2],50% and 40%
same,Population Healthy Nuclei (%),U2OS; [2],80% and 50%
same,Population Hoechst High Intensity Objects (%),U2OS; [2],0%
same,Population Mitochondria Different-Phenotype (%),U2OS; [2],3% and 0%
same,Population Mitotic Cells (%),U2OS; [2],50% and 60%
same,Population Normal (%),U2OS; [2],100%
same,Population Pyknosed Nuclei (%),U2OS; [2],15% and 17%
same,Population Hoechst High Intensity Objects (%),U2OS; [3],0%
same,Population Membrane Permeable-Phenotype (%),U2OS; [3],0%
same,Population Mitochondria Different-Phenotype (%),U2OS; [3],0%
same,Population Mitotic Cells (%),U2OS; [3],100% and 42%
same,Population Normal (%),U2OS; [3],100% and 99%
same,Population Pyknosed Nuclei (%),U2OS; [3],20% and 9%
same,Population Apoptotic (%),U2OS; [4],53% and 57%
same,Population Healthy Nuclei (%),U2OS; [4],79% and 54%
same,Population Hoechst High Intensity Objects (%),U2OS; [4],0%
same,Population Mitochondria Different-Phenotype (%),U2OS; [4],2% and 0%
same,Population Mitotic Cells (%),U2OS; [4],46% and 42%
same,Population Normal (%),U2OS; [4],99% and 100%
same,Population Pyknosed Nuclei (%),U2OS; [4],14% and 18%
same,Population Tubulin-Different-Phenotype (%),U2OS; [4],50% and 25%
same,Population Hoechst High Intensity Objects (%),U2OS; [5],0%
same,Population Membrane Permeable-Phenotype (%),U2OS; [5],0% and 1%
same,Population Mitochondria Different-Phenotype (%),U2OS; [5],0%
same,Population Normal (%),U2OS; [5],100%
same,Population Pyknosed Nuclei (%),U2OS; [5],0% and 5%
same,Population Apoptotic (%),U2OS; [6],54% and 58%
same,Population Healthy Nuclei (%),U2OS; [6],84% and 56%
same,Population Hoechst High Intensity Objects (%),U2OS; [6],0% and 1%
same,Population Membrane Permeable-Phenotype (%),U2OS; [6],3% and 10%
same,Population Mitochondria Different-Phenotype (%),U2OS; [6],2% and 3%
same,Population Mitotic Cells (%),U2OS; [6],45% and 41%
same,Population Normal (%),U2OS; [6],100% and 98%
same,Population Pyknosed Nuclei (%),U2OS; [6],11% and 23%
same,Population Apoptotic (%),Fibroblast; [1],54% and 23%
same,Population Fragmented Nuclei (%),Fibroblast; [1],5% and 6%
same,Population Healthy Nuclei (%),Fibroblast; [1],43% and 70%
same,Population Hoechst High Intensity Objects (%),Fibroblast; [1],0%
same,Population Membrane Permeable-Phenotype (%),Fibroblast; [1],8% and 3%
same,Population Mitochondria Different-Phenotype (%),Fibroblast; [1],0% and 1%
same,Population Mitotic Cells (%),Fibroblast; [1],45% and 76%
same,Population Normal (%),Fibroblast; [1],100%
same,Population Pyknosed Nuclei (%),Fibroblast; [1],50% and 23%
same,Population Tubulin-Different-Phenotype (%),Fibroblast; [1],6% and 8%
same,Total Cell Count,Fibroblast; [1],108 and 164
same,Population Apoptotic (%),Fibroblast; [2],31% and 45%
same,Population Fragmented Nuclei (%),Fibroblast; [2],10% and 16%
same,Population Healthy Nuclei (%),Fibroblast; [2],70% and 63%
same,Population Hoechst High Intensity Objects (%),Fibroblast; [2],0%
same,Population Membrane Permeable-Phenotype (%),Fibroblast; [2],6% and 8%
same,Population Mitochondria Different-Phenotype (%),Fibroblast; [2],0% and 3%
same,Population Mitotic Cells (%),Fibroblast; [2],68% and 55%
same,Population Normal (%),Fibroblast; [2],100% and 99%
same,Population Pyknosed Nuclei (%),Fibroblast; [2],18% and 19%
same,Population Tubulin-Different-Phenotype (%),Fibroblast; [2],24% and 25%
same,Total Cell Count,Fibroblast; [2],156 and 204
same,Population Apoptotic (%),Fibroblast; [3],61% and 55%
same,Population Fragmented Nuclei (%),Fibroblast; [3],6% and 10%
same,Population Healthy Nuclei (%),Fibroblast; [3],45% and 65%
same,Population Hoechst High Intensity Objects (%),Fibroblast; [3],0%
same,Population Membrane Permeable-Phenotype (%),Fibroblast; [3],12% and 7%
same,Population Mitochondria Different-Phenotype (%),Fibroblast; [3],2% and 3%
same,Population Mitotic Cells (%),Fibroblast; [3],38% and 44%
same,Population Normal (%),Fibroblast; [3],100%
same,Population Pyknosed Nuclei (%),Fibroblast; [3],47% and 23%
same,Population Tubulin-Different-Phenotype (%),Fibroblast; [3],16% and 15%
same,Total Cell Count,Fibroblast; [3],109 and 151
same,Population Apoptotic (%),Fibroblast; [4],44% and 45%
same,Population Fragmented Nuclei (%),Fibroblast; [4],7% and 13%
same,Population Healthy Nuclei (%),Fibroblast; [4],74% and 61%
same,Population Hoechst High Intensity Objects (%),Fibroblast; [4],0%
same,Population Membrane Permeable-Phenotype (%),Fibroblast; [4],3% and 7%
same,Population Mitochondria Different-Phenotype (%),Fibroblast; [4],1% and 3%
same,Population Mitotic Cells (%),Fibroblast; [4],56% and 54%
same,Population Normal (%),Fibroblast; [4],99% and 100%
same,Population Pyknosed Nuclei (%),Fibroblast; [4],17% and 24%
same,Population Tubulin-Different-Phenotype (%),Fibroblast; [4],16% and 23%
same,Total Cell Count,Fibroblast; [4],144 and 197
same,Population Apoptotic (%),Fibroblast; [5],74% and 80%
same,Population Fragmented Nuclei (%),Fibroblast; [5],16% and 17%
same,Population Healthy Nuclei (%),Fibroblast; [5],53% and 61%
same,Population Hoechst High Intensity Objects (%),Fibroblast; [5],0%
same,Population Membrane Permeable-Phenotype (%),Fibroblast; [5],11% and 5%
same,Population Mitochondria Different-Phenotype (%),Fibroblast; [5],0%
same,Population Mitotic Cells (%),Fibroblast; [5],25% and 19%
same,Population Normal (%),Fibroblast; [5],100%
same,Population Pyknosed Nuclei (%),Fibroblast; [5],29% and 21%
same,Population Tubulin-Different-Phenotype (%),Fibroblast; [5],11% and 12%
same,Total Cell Count,Fibroblast; [5],118 and 167
same,Population Apoptotic (%),Fibroblast; [6],73% and 77%
same,Population Fragmented Nuclei (%),Fibroblast; [6],14% and 16%
same,Population Healthy Nuclei (%),Fibroblast; [6],73% and 71%
same,Population Hoechst High Intensity Objects (%),Fibroblast; [6],0%
same,Population Membrane Permeable-Phenotype (%),Fibroblast; [6],6% and 4%
same,Population Mitochondria Different-Phenotype (%),Fibroblast; [6],0% and 2%
same,Population Mitotic Cells (%),Fibroblast; [6],26% and 22%
same,Population Normal (%),Fibroblast; [6],100%
same,Population Pyknosed Nuclei (%),Fibroblast; [6],11% and 12%
same,Population Tubulin-Different-Phenotype (%),Fibroblast; [6],16% and 12%
same,Total Cell Count,Fibroblast; [6],162 and 183
